In data set [1] the target is T1, Histone deacetylase 8 (Homo sapiens) (UniProt Q9BY41).
T1 sequence (whole entry): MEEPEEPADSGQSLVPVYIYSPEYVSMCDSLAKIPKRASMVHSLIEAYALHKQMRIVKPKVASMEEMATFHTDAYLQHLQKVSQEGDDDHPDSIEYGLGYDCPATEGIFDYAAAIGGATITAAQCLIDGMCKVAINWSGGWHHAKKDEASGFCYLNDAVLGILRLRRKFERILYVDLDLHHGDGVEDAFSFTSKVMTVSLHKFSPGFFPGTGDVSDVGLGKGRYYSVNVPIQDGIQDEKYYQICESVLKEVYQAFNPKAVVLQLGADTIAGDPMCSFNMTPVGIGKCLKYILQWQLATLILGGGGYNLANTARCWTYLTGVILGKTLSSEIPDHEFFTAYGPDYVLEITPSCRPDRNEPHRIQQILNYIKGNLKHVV
In words: Inhibition of HDAC8 in human HuH7-luc/neo cells assessed as ratio of SMC3K105/106ac content to the content of unmodified SMC3 at 0.3 uM incubated for 24 hrs by Western blot analysis relative to control. In kind it is cell-based. An outline of the steps: (§1)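 Huh7-luc/neo cells were dosed after 24 h at 40-50% monolayer and exposed to compound for 24 h at 37 °C in 5% CO2. For α-tubulin and SMC3, cells were PBS-washed and lysed. Histone H3 was acid-extracted: TEB buffer with 0.5% Triton X-100, then 0.2 M HCl overnight at 4 °C, then neutralized. Western blots were blocked in 5% milk/PBST with overnight primary antibody at 4 °C. Values are acetylated/total normalized ratios versus control.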

The target in data set [2] is T2, Histone deacetylase 1/2/3 (Homo sapiens) (UniProt Q13547+O15379+Q92769). The data set is described as follows: Inhibition of HDAC1/2/3 in human HuH7-luc/neo cells assessed as ratio of H3K9/14ac content to the content of unmodified histone H3 at 3 uM incubated for 24 hrs by Western blot analysis relative to control. In kind it is cell-based. An outline of the steps:
as §1

Data set [3] deals with T1, Histone deacetylase 8 (Homo sapiens). In words: Inhibition of HDAC8 in human HuH7-luc/neo cells assessed as ratio of SMC3K105/106ac content to the content of unmodified SMC3 at 0.1 uM incubated for 24 hrs by Western blot analysis relative to control. In kind it is cell-based. An outline of the steps: as §1
For data set [4] the target is unchanged. The data set is described as follows: Inhibition of HDAC8 in human HuH7-luc/neo cells assessed as ratio of SMC3K105/106ac content to the content of unmodified SMC3 at 1 uM incubated for 24 hrs by Western blot analysis relative to control. In kind it is cell-based. In short, it runs like this:
as §1

The target in data set [5] is T3, Protein deacetylase HDAC6 (Homo sapiens) (UniProt Q9UBN7).
T3 sequence (whole entry): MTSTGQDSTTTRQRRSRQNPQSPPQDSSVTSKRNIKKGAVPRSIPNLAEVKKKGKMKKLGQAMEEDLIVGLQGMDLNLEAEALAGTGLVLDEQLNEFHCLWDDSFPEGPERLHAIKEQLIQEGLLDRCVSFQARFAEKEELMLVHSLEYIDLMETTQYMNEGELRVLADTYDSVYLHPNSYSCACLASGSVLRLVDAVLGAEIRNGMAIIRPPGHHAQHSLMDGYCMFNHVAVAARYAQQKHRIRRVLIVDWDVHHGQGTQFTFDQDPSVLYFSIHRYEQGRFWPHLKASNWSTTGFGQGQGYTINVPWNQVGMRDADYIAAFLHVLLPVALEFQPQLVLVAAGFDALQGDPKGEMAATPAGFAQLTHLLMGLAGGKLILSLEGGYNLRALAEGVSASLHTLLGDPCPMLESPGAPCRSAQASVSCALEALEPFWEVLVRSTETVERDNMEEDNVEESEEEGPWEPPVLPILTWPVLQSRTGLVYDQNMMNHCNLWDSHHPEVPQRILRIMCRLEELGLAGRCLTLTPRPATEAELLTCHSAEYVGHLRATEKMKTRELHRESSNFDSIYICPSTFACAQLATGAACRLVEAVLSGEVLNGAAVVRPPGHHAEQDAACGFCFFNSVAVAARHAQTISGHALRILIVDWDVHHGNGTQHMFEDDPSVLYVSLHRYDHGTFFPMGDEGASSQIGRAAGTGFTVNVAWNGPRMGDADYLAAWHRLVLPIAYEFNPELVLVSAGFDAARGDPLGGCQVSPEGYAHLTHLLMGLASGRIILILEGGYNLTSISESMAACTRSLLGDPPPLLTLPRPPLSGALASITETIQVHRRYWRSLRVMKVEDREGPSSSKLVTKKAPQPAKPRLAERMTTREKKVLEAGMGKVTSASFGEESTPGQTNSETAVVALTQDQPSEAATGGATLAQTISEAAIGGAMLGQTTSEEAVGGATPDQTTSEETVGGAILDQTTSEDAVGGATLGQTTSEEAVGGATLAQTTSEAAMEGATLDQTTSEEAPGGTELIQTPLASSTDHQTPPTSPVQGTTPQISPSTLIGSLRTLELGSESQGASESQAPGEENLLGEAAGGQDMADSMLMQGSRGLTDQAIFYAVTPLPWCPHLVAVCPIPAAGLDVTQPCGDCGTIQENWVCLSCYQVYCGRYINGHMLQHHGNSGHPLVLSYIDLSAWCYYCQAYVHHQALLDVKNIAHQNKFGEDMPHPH
The data set is described as follows: Inhibition of HDAC6 in human HuH7-luc/neo cells assessed as ratio of alphaTubK40ac content to the content of unmodified alpha-tubulin at 1 uM incubated for 24 hrs by Western blot analysis relative to control. In kind it is cell-based. An outline of the steps:
as §1

The nature of data set [6]: Therapeutic index, ratio of CC50 for human HuH7 cells to EC50 for HCV infected in human HuH7-luc/neo cells. In kind it is toxicity, cell-based. Particulars: HuH7 cells (CC50) and HCV-infected HuH7-luc/neo cells (EC50).
Data set [7] deals with T2, Histone deacetylase 1/2/3 (Homo sapiens). The data set is described as follows: Inhibition of HDAC1/2/3 in human HuH7-luc/neo cells assessed as ratio of H3K9/14ac content to the content of unmodified histone H3 at 1 uM incubated for 24 hrs by Western blot analysis relative to control. In kind it is cell-based. An outline of the steps:
as §1

Data set [8] has as its target T1, Histone deacetylase 8 (Homo sapiens). The data set is described as follows: Inhibition of HDAC8 in human HuH7-luc/neo cells assessed as ratio of SMC3K105/106ac content to the content of unmodified SMC3 at 10 uM incubated for 24 hrs by Western blot analysis relative to control. In kind it is cell-based. In short, it runs like this: as §1
Data set [9] deals with Hepatitis C virus. In words: Antiviral activity against HCV infected in human HuH7-luc/neo cells assessed as inhibition of viral replicon propagation incubated for 3 days by luciferase reporter gene assay. In kind it is functional, organism-based, Hepacivirus hominis. The settings on record: 72 h. An outline of the steps:
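Huh7-luc/neo cells carrying a full-length HCV replicon with a luciferase gene. Cells were reseeded without G418 and dosed at 30-40% monolayer (48 h) over a range of concentrations. Incubation was 72 h at 37 °C in 5% CO2. Cells were then PBS-washed and lysed, and luciferase chemiluminescence was read. EC50 is the mean and standard deviation of at least four independent experiments.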

In data set [10] the target is T3, Protein deacetylase HDAC6 (Homo sapiens). In words: Inhibition of HDAC6 in human HuH7-luc/neo cells assessed as ratio of alphaTubK40ac content to the content of unmodified alpha-tubulin at 3 uM incubated for 24 hrs by Western blot analysis relative to control. In kind it is cell-based. An outline of the steps: as §1
Data set [11] deals with T1, Histone deacetylase 8 (Homo sapiens). In words: Inhibition of HDAC8 in human HuH7-luc/neo cells assessed as ratio of SMC3K105/106ac content to the content of unmodified SMC3 at 3 uM incubated for 24 hrs by Western blot analysis relative to control. In kind it is cell-based. In short, it runs like this: as §1
In data set [12] the target is T2, Histone deacetylase 1/2/3 (Homo sapiens). The data set is described as follows: Inhibition of HDAC1/2/3 in human HuH7-luc/neo cells assessed as ratio of H3K9/14ac content to the content of unmodified histone H3 at 0.3 uM incubated for 24 hrs by Western blot analysis relative to control. In kind it is cell-based. In short, it runs like this:
as §1

A short description of data set [13]: Cytotoxicity against human HuH7 cells assessed as reduction in cell viability incubated for 3 days by MTT assay. In kind it is cell-based, Huh-7. In short, it runs like this: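 Huh7 cells were reseeded and dosed over a range of concentrations after 24 h (30-40% monolayer). Incubation was three days at 37 °C in 5% CO2, and viability was read by MTT. CC50 is the mean and standard deviation of at least six independent experiments.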

For data set [14], the target named is T3, Protein deacetylase HDAC6 (Homo sapiens). The data set is described as follows: Inhibition of HDAC6 in human HuH7-luc/neo cells assessed as ratio of alphaTubK40ac content to the content of unmodified alpha-tubulin at 0.3 uM incubated for 24 hrs by Western blot analysis relative to control. In kind it is cell-based. In short, it runs like this:
as §1

Each structure is given as a SMILES string.

`O=C(/C=C/c1ccccc1Oc1ccccc1)NO`: the fold change (FC) worked out at 2.03 in [1]; 1.46 in data set [2]; 1.7 in data set [3]; 2.15 in data set [4]; 0.74 in [5]; 0.9 in data set [7]. The fold change (FC) was 3.14 in [8], 1.01 in [10], 2.66 in data set [11] and 0.62 in data set [12]. The selectivity ratio in data set [6] worked out at 165. The concentration giving a half-maximal response (EC50) in data set [9] is 0.4 µM. In addition, in [13], the CC50 at 72 h was determined as 66 µM.
Take `O=C(/C=C/c1ccccc1OCCOc1ccccc1)NO`: the fold change (FC) was determined as 2.07 in [1]; 1.94 in [2]; 1.58 in data set [3]; 2.14 in [4]; 0.5 in data set [5]; 1.47 in [7]. Also, the figures for the fold change (FC) in data set [8], in data set [10] and in data set [11] were 2.87, 0.69 and 3.18, respectively. In addition, the selectivity ratio in [6] amounted to 120. Also, in data set [9], the EC50 is 0.37 µM. The CC50 at 72 h in data set [13] was found to be 45 µM.
Turning to `O=C(/C=C/c1ccccc1OCc1ccccc1)NO`, the fold change (FC) in data set [1] turned out to be 1.19; in data set [2], 1.48; in [3] it was 1.51; in data set [4], 1.61; in data set [5], 2.46; in data set [7], 0.95. Also, the fold change (FC) was determined as 3.14 in data set [8], 1.99 in data set [10] and 2.16 in [11]. The selectivity ratio in [6] turned out to be 120. Also, the EC50 in data set [9] worked out at 0.25 µM. Besides, the CC50 at 72 h in [13] is 31 µM.
As for `O=C(/C=C/c1ccc(OCCOc2ccccc2)cc1)NO`, the fold change (FC) came to 15.4 in data set [2]; 0.86 in [14]; 3.73 in data set [5]; 11.2 in data set [7]; 1.13 in [8]; 6.35 in data set [10]. The figures for the fold change (FC) in data set [11] and in [12] were 0.84 and 4.04, respectively. Also, the selectivity ratio in [6] is 91. Also, in data set [9], the EC50 was found to be 0.063 µM. For the same compound, the CC50 at 72 h in data set [13] worked out at 5.7 µM.
For `O=C(/C=C/c1ccccc1OCCc1ccccc1)NO`, the fold change (FC) was determined as 2.03 in data set [1]; 4.34 in data set [2]; 1.84 in data set [3]; 1.98 in data set [4]; 0.64 in data set [5]; 2.39 in data set [7]. For the same compound, the fold change (FC) in [8] was 3.78; in data set [10], 0.8; in [11] it was 3.17. Also, in data set [6], the selectivity ratio was 260. The concentration giving a half-maximal response (EC50) in [9] stood at 0.32 µM. In addition, the CC50 at 72 h in data set [13] was 83 µM.
For the compound `O=C(/C=C/c1cccc(Oc2ccccc2)c1)NO`, the fold change (FC) in [2] was 1.9; in data set [14], 1.54; in data set [5], 2.58; in [7], 1.75; in data set [8] it was 1.02; in data set [10], 3.79. The fold change (FC) in data set [11] was 0.54; in [12], 1.27. In addition, the selectivity ratio in data set [6] was found to be 50. The EC50 in [9] worked out at 0.4 µM. In [13], the CC50 at 72 h came out at 20 µM.
